Like-named read-outs stand apart in the source and are kept apart here. Marks after values point to notes of the source that are not given here.
Legend:
healthy volunteers [1] = assay: Thorough QT/QTc study part 2: Holter ECG, Fridericia-corrected QT interval; assay type: in vivo, human; conditions: for Mean difference vs. placebo (90% CI), msec ddQTcF: MOX 400 mg (C–D); for Mean change from baseline, msec ddQTcF: MOX 400 mg single dose (C)
Method in brief: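 Healthy subjects, randomized four-period crossover with 10-day washouts, fed: oral fostemsavir 1,200 mg q.d. or 2,400 mg b.i.d. for 7 days, placebo b.i.d., or single moxifloxacin 400 mg on day 7. Triplicate ECGs from 24-h Holter, read centrally. Baseline is the mean of day-1 predose readings; readings 0.5–22.25 h post-dose on day 7. Linear mixed model gives 90% CI; bound 10 msec; assay sensitivity >5 msec at 2–4 h.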

healthy volunteers [2] = test system: healthy volunteers; design: species or system human; conditions: final linear concentration‐ddQTcF model
dog = conditions: nonclinical assessment of fostemsavir or TMR ref unpublished data; cited from earlier work
[3] = cited from earlier work
[4] = heavily treatment‐experienced HIV‐1 infected patients, fostemsavir 600 mg b.i.d., BRIGHTE (NCT02362503) ref 22; cited from earlier work
[5] = cited from earlier work; remark: listed apart in the source
[6] = cited from earlier work; remark: listed apart in the source
[7] = cited from earlier work; remark: listed apart in the source
QTc interval = conditions: cited from earlier work
[8] = ritonavir 100 mg (q.d. or b.i.d.) ref 18, 21; cited from earlier work

Compound: COc1c(N2C[C@@H]3CCCN[C@@H]3C2)c(F)cc2c(=O)c(C(=O)O)cn(C3CC3)c12 [MOX, moxifloxacin, reference compound]
- Mean difference vs. placebo (90% CI), msec ddQTcF (healthy volunteers [1]; day 7, 0.5 hour): 0.42 (–1.73, 2.58) msec
- Mean difference vs. placebo (90% CI), msec ddQTcF (healthy volunteers [1]; day 7, 1 hour): 2.95 (0.80, 5.10) msec
- Mean difference vs. placebo (90% CI), msec ddQTcF (healthy volunteers [1]; day 7, 2 hour): 8.69 (6.57, 10.82)^a msec
- Mean difference vs. placebo (90% CI), msec ddQTcF (healthy volunteers [1]; day 7, 3 hour): 10.43 (8.32, 12.54)^b msec
- Mean difference vs. placebo (90% CI), msec ddQTcF (healthy volunteers [1]; day 7, 4 hour): 10.33 (8.22, 12.44)^c msec
- Mean difference vs. placebo (90% CI), msec ddQTcF (healthy volunteers [1]; day 7, 5 hour): 8.83 (6.72, 10.94) msec
- Mean difference vs. placebo (90% CI), msec ddQTcF (healthy volunteers [1]; day 7, 6 hour): 7.98 (5.87, 10.09) msec
- Mean difference vs. placebo (90% CI), msec ddQTcF (healthy volunteers [1]; day 7, 8 hour): 8.05 (5.94, 10.17) msec
- Mean difference vs. placebo (90% CI), msec ddQTcF (healthy volunteers [1]; day 7, 10 hour): 8.96 (6.85, 11.07) msec
- Mean difference vs. placebo (90% CI), msec ddQTcF (healthy volunteers [1]; day 7, 11.5 hour): 8.75 (6.64, 10.86) msec
- Mean difference vs. placebo (90% CI), msec ddQTcF (healthy volunteers [1]; day 7, 14 hour): 7.55 (5.44, 9.66) msec
- Mean difference vs. placebo (90% CI), msec ddQTcF (healthy volunteers [1]; day 7, 15 hour): 5.64 (3.52, 7.75) msec
- Mean difference vs. placebo (90% CI), msec ddQTcF (healthy volunteers [1]; day 7, 16 hour): 6.92 (4.81, 9.03) msec
- Mean difference vs. placebo (90% CI), msec ddQTcF (healthy volunteers [1]; day 7, 22.25 hour): 6.19 (4.08, 8.30) msec
- Mean change from baseline, msec ddQTcF (healthy volunteers [1]; day 7, 0.5 hour): –7.12 msec
- Mean change from baseline, msec ddQTcF (healthy volunteers [1]; day 7, 1 hour): –4.82 msec
- Mean change from baseline, msec ddQTcF (healthy volunteers [1]; day 7, 2 hour): –1.93 msec
- Mean change from baseline, msec ddQTcF (healthy volunteers [1]; day 7, 3 hour): 0.40 ms
- Mean change from baseline, msec ddQTcF (healthy volunteers [1]; day 7, 4 hour): 3.30 ms
- Mean change from baseline, msec ddQTcF (healthy volunteers [1]; day 7, 5 hour): 4.16 ms
- Mean change from baseline, msec ddQTcF (healthy volunteers [1]; day 7, 6 hour): –0.81 msec
- Mean change from baseline, msec ddQTcF (healthy volunteers [1]; day 7, 8 hour): –0.74 msec
- Mean change from baseline, msec ddQTcF (healthy volunteers [1]; day 7, 10 hour): 5.78 ms
- Mean change from baseline, msec ddQTcF (healthy volunteers [1]; day 7, 11.5 hour): 1.83 ms
- Mean change from baseline, msec ddQTcF (healthy volunteers [1]; day 7, 14 hour): 0.60 ms
- Mean change from baseline, msec ddQTcF (healthy volunteers [1]; day 7, 15 hour): 1.49 ms
- Mean change from baseline, msec ddQTcF (healthy volunteers [1]; day 7, 16 hour): 5.41 ms
- Mean change from baseline, msec ddQTcF (healthy volunteers [1]; day 7, 22.25 hour): 2.73 ms
- lower bound of multiplicity‐adjusted 90% CI of ddQTcF (assay sensitivity) (healthy volunteers [1]; moxifloxacin 400 mg, at 2, 3, and 4 hours): above 5 msec

Compound: COc1cnc(-n2cnc(C)n2)c2[nH]cc(C(=O)C(=O)N3CCN(C(=O)c4ccccc4)CC3)c12 [TMR, temsavir]
- relationship of ddQTcF with plasma TMR concentration (healthy volunteers [1]; graphical assessment, part 2 data): positive linear relationship
- Intercept θ1, bootstrap parameter estimate for n = 1,000 (90% CI) (healthy volunteers [2]): –0.727 (–2.500, 1.072) msec
- Intercept θ1, population mean estimate (% RSE) (healthy volunteers [2]): –0.783 (139) msec
- Slope θ2, bootstrap parameter estimate for n = 1,000 (90% CI) (healthy volunteers [2]): 0.00126 (0.0011, 0.00142) msec per ng/mL TMR
- Slope θ2, population mean estimate (% RSE) (healthy volunteers [2]): 0.00126 (7.9) msec per ng/mL TMR
- maximum observed TMR concentrations indicating cardiovascular liability (dog): ≥ 3,600 ng/mL
- membrane permeability [3]: good
- geometric mean TMR peak plasma concentration (Cmax) [4]: 1,770 ng/mL
- effect of renal impairment on Cmax [5]: no effect
- influence of hepatic impairment on Cmax [6]: < 1.72 fold

Compound: CC(C)c1nc(CN(C)C(=O)N[C@@H](CCN2CCOCC2)C(=O)N[C@H](CC[C@H](Cc2ccccc2)NC(=O)OCc2cncs2)Cc2ccccc2)cs1 [cobicistat]
- increase in Cmax compared to without concomitant cobicistat ([7]; coadministration with cobicistat ref 21, 22): 1.71 fold
- increase in TMR plasma Cmax ([7]; cobicistat 150 mg q.d. ref 18, 21): 71%

Compound: Cc1cc(/C=C/C#N)cc(C)c1Nc1ccnc(Nc2ccc(C#N)cc2)n1 [rilpivirine]
- QTc prolongation, one‐sided 95% CI upper bound (QTc interval; supratherapeutic dose 75 mg ref 11): 15.3 ms
- QTc prolongation, one‐sided 95% CI upper bound (QTc interval; therapeutic dose 25 mg ref 11): 8.2 ms

Compound: CC(C)c1nc(CN(C)C(=O)N[C@H](C(=O)N[C@@H](Cc2ccccc2)C[C@H](O)[C@H](Cc2ccccc2)NC(=O)OCc2cncs2)C(C)C)cs1 [ritonavir]
- increase in TMR plasma Cmax [8]: 45–53%
